Assay results from different studies.
Compare with care: the assays were run in different laboratories.
Target: Dual specificity mitogen-activated protein kinase kinase 3 (MAP2K3, Homo sapiens, UniProt P46734)
One construct used (P46734 1-347): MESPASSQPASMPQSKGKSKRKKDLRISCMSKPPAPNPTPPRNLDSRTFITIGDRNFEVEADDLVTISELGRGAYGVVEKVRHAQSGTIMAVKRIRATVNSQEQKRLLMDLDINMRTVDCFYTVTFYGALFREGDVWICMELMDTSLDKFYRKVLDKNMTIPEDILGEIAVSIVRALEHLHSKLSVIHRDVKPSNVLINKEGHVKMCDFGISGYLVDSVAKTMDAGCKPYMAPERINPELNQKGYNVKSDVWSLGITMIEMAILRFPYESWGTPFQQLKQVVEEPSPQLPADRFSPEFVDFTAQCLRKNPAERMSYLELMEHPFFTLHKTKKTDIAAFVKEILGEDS

Structure (SMILES)	assay	conditions	remaining binding [%]
CN(C)c1nccc(-c2cnn3ncccc23)n1	binding	1 µM	51
FC(F)(F)c1ccc2c(c1)nc(-c1cccnc1)n2C1CC1	cell-free assay, competition with immobilised ligand	1 µM	100
C=CC(=O)N1CCC(C(=O)NCC(=O)N2CCN(c3nc(-c4cnc(N)nc4C(F)F)nc(N4CCOCC4)n3)CC2)CC1	binding, competition with immobilised ligand	1 µM	59
CCCOc1ccc([C@H]2[C@H](C(=O)O)[C@@H](c3ccc4c(c3)OCO4)CN2CC(=O)Nc2c(CC)cccc2CC)cc1	cell-free assay, competition with immobilised ligand	1 µM	60
Cc1cnn2ncc(-c3ccnc(N(C)C)n3)c2c1	binding	1 µM	83
C[C@H](NC(=O)c1cnc2n1[C@](C)(Cc1ccc(C#N)cc1)C(=O)N2c1cc(Cl)c(F)c(Cl)c1)C(=O)NC1(c2ccccn2)CC1	cell-free assay, competition with immobilised ligand	1 µM	80
CN(C)c1nccc(-c2cnc3ncccn23)n1	binding	1 µM	78
Cc1cnc(Nc2ccc(C(=O)N3CCC(N4CCCC4)CC3)cc2)nc1-c1cc2ccccc2s1	binding, competition with immobilised ligand	1 µM	42
c1ccc(N2CCN(Cc3nc4ccccc4[nH]3)CC2)nc1	binding, competition with immobilised ligand	1 µM	96
COc1ccnn2ncc(-c3ccnc(N(C)C)n3)c12	binding	1 µM	71
CC1=C(C#N)[C@@H](c2ccc3[nH]nc(C)c3c2)C(C#N)=C(c2ccc(Cl)cc2)N1	cell-free assay, competition with immobilised ligand	1 µM	53.5
CN(CCCC(F)(F)F)c1nccc(-c2cnn3ncccc23)n1	binding	1 µM	99
c1cncc(-c2cccc(Nc3nccc(NC4CCCCC4)n3)c2)c1	binding, competition with immobilised ligand	10 µM	32
O=C(c1ccc(Nc2nccc(-c3cc4ccccc4s3)n2)cc1)N1CCC(N2CCCC2)CC1	binding, competition with immobilised ligand	1 µM	42
CO[C@@H](C)c1c(Nc2ccc([C@H](N(C)C(=O)C3CCS(=O)(=O)CC3)C(F)(F)F)cc2)cnc2cc(Cl)nn12	cell-free assay, competition with immobilised ligand	1 µM	93
O=C(Nc1c[nH]nc1C(=O)NC1CCNCC1)c1cc(F)cc(F)c1	binding, competition with immobilised ligand	1 µM	100
Nc1cnc(N2CCc3cc(S(=O)(=O)Nc4c(F)cc(Cl)cc4F)cc(N4CCCC4=O)c32)nc1	cell-free assay, competition with immobilised ligand	1 µM	100
N[C@@H]1CCN(c2nccc(-c3cnn4ncccc34)n2)C1	binding	1 µM	59
C[C@@H](c1ccc(-n2cnc3c(N)ncnc32)cc1)N1CCc2nn(C)c(Cc3ccccc3)c2C1=O	binding, competition with immobilised ligand	0.1 µM	63
C[C@H]1CCN(c2nccc(-c3cnn4ncccc34)n2)C1	binding	1 µM	69
O=C(NCCCN1CCOCC1)c1ccc(Nc2ncc(Cl)c(-c3ccc(Cl)s3)n2)cc1	binding, competition with immobilised ligand	1 µM	51
COc1cnc(Nc2cccc(S(N)(=O)=O)c2)nc1N1CCN(c2ccccc2)C(=O)C1	binding, competition with immobilised ligand	1 µM	84
